Test [1] relates to Candida albicans. Description: Antifungal activity against Candida albicans cgmcc2.2086 measured after 48 hrs by broth microdilution method. The format is functional. As to conditions: cgmcc2.2086, 48 h. In short, it runs like this:
(§1)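 Modified CLSI M27-A2 microdilution. Yeast colonies were diluted in MOPS-buffered RPMI 1640 to a final (0.5–1) × 10^3 CFU mL−1 and mixed with an equal volume of peptide serially diluted in 0.2% BSA. After 48 h at 28 °C, MIC was read at A492 as the lowest concentration inhibiting 95% of growth. At least three independent experiments, each with three technical replicates.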
A general note: Broth dilution looks for growth in wells or tubes with falling amounts of substance.

Test [2] concerns Candida parapsilosis. Description: Antifungal activity against Candida parapsilosis cgmcc2.3989 measured after 48 hrs by broth microdilution method. As to conditions: Lodderomyces parapsilosis, cgmcc2.3989, 48 h. The format is functional. In short, it runs like this:
as §1

Test [3] concerns Candida tropicalis. Description: Antifungal activity against Candida tropicalis cgmcc2.1975 measured after 48 hrs by broth microdilution method. Format: functional. As to conditions: cgmcc2.1975, 48 h. In short, it runs like this: as §1
The subject of test [4] is Candida albicans. Description: Fungicidal activity against Candida albicans cgmcc2.2086 incubated for 48 hrs followed by replating on YM agar plate and measured after 48 hrs. Format: functional. In short, it runs like this:
(§2)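 Yeast diluted in MOPS-buffered RPMI 1640 to (0.5–1) × 10^3 CFU/mL (CLSI M27-A2, modified) and mixed 1:1 with peptide serially diluted in 0.2% BSA. After 48 h at 28 °C, 50 μL per well was plated on YM agar and incubated 48 h at 28 °C. MFC taken as the lowest concentration killing ≥99.9% of cells. Three or more independent experiments, triplicate wells.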

The subject of test [5] is Candida parapsilosis. Description: Fungicidal activity against Candida parapsilosis cgmcc2.3989 incubated for 48 hrs followed by replating on YM agar plate and measured after 48 hrs. The format is functional. In short, it runs like this: as §2
For test [6], the system named is Candida tropicalis. Description: Fungicidal activity against Candida tropicalis cgmcc2.1975 incubated for 48 hrs followed by replating on YM agar plate and measured after 48 hrs. Format: functional. Summed up:
as §2

The subject of test [7] is Candida albicans. Description: Antifungal activity against Candida albicans cgmcc2.2086 infected in C57BL/6 mouse model of keratitis assessed as reduction in clinical score at 1 mg/ml administered as topical eye drop every 5 mins for first 4 hrs and every 30 mins for next 7 hrs measured post-last dose. Format: functional, organism-based.
Test [8] has as its system Candida albicans. Description: Antifungal activity against Candida albicans cgmcc2.2086 infected in C57BL/6 mouse model of keratitis assessed as appearance of transparent corneas at 1 mg/ml administered as topical eye drop every 5 mins for first 4 hrs and every 30 mins for next 7 hrs measured post-last dose. Format: functional, organism-based.
For test [9], the system named is Candida albicans. Description: Antifungal activity against Candida albicans cgmcc2.2086 infected in C57BL/6 mouse model of keratitis assessed as appearance of transparent irises at 1 mg/ml administered as topical eye drop every 5 mins for first 4 hrs and every 30 mins for next 7 hrs measured post-last dose. The format is functional, organism-based.
Test [10] deals with Candida albicans. Description: Antifungal activity against Candida albicans cgmcc2.2086 infected in C57BL/6 mouse model of keratitis assessed as reduction in fungal hyphae extention into corneal stroma at 1 mg/ml administered as topical eye drop every 5 mins for first 4 hrs and every 30 mins for next 7 hrs measured post-last dose by periodic acid schiff staining-based histological analysis. Format: functional, organism-based.

For test [11], the system named is Candida albicans. Description: Antifungal activity against Candida albicans cgmcc2.2086 infected in C57BL/6 mouse model of keratitis assessed as reduction in fungal hyphae infiltration into corneal stroma at 1 mg/ml administered as topical eye drop every 5 mins for first 4 hrs and every 30 mins for next 7 hrs measured post-last dose by periodic acid schiff staining-based histological analysis. Format: functional, organism-based.

Test [12] concerns Candida albicans. Description: Antifungal activity against Candida albicans cgmcc2.2086 infected in C57BL/6 mouse model of keratitis assessed as reduction in fungal colonies in eyeballs at 1 mg/ml administered as topical eye drop every 5 mins for first 4 hrs and every 30 mins for next 7 hrs measured post-last dose by agar plate method relative to control. The format is functional. Details: scale not given: the % may be the effect or the level left.

Each structure is given as a SMILES string. In brackets after ≈: the same amount, converted by molar mass. Activity calls are given as the source filed them. The rule behind the calls is not given here. Some results are limits rather than exact numbers.

Turning to `C[C@@H]1[C@H](O)[C@@H](C)/C=C/C=C/C=C/C=C/C=C/C=C/C=C/[C@H](O[C@@H]2O[C@H](C)[C@@H](O)[C@H](N)[C@@H]2O)C[C@@H]2O[C@](O)(C[C@@H](O)C[C@@H](O)[C@H](O)CC[C@@H](O)C[C@@H](O)CC(=O)O[C@H]1C)C[C@H](O)[C@H]2C(=O)O` [AMPHOTERICIN B], the values for the MIC95 in the test on Candida albicans [1], against Candida parapsilosis [2] and against Candida tropicalis [3] were 1 µM (≈ 0.924 µg/mL), 2 µM (≈ 1.85 µg/mL) and 1 µM (≈ 0.924 µg/mL), respectively. Also, the “MFC<=99.9” value is 2 µM (≈ 1.85 µg/mL) against Candida albicans [4], 4 µM (≈ 3.7 µg/mL) against Candida parapsilosis [5] and 2 µM (≈ 1.85 µg/mL) against Candida tropicalis [6]. Further, the outcome in the test with Candida albicans [7], with Candida albicans [8], in the test on Candida albicans [9], in the test with Candida albicans [10] and in the test on Candida albicans [11] was Active. The Activity result in the test on Candida albicans [12] is given as “<=80%”.

These data come from ChEMBL document CHEMBL4350958, “Rational Design of Short Peptide Variants by Using Kunitzin-RE, an Amphibian-Derived Bioactivity Peptide, for Acquired Potent Broad-Spectrum Antimicrobial and Improved Therapeutic Potential of Commensalism Coinfection of Pathogens” (J Med Chem, 2019).
